In data set [1] the target is T1, Prostaglandin G/H synthase 1 (Ovis aries, UniProt P05979).
T1 sequence (P05979 whole entry): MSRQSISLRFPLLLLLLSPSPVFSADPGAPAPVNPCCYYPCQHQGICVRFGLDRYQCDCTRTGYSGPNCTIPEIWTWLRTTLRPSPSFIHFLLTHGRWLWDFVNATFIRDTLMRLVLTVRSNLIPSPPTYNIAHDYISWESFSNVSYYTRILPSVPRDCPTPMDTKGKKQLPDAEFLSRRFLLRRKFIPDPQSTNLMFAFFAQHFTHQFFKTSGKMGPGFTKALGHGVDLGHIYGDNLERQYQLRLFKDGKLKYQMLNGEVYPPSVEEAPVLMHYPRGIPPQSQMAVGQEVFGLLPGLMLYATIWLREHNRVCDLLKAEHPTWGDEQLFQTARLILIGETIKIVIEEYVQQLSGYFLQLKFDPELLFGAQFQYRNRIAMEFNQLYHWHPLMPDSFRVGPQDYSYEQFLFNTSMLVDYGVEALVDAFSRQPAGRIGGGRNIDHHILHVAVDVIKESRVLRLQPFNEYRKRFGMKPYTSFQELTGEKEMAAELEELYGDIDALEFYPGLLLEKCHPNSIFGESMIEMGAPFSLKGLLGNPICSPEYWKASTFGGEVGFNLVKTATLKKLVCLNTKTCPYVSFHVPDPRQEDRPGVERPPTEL
Description: Inhibition of ovine COX-1 assessed as [14C] arachidonic acid remaining using [14C] arachidonic acid as substrate preincubated for 20 mins followed by substrate addition measured after 30 sec by thin layer chromatography assay. The procedure, abridged: (§1)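 Purified ovine COX-1 or murine COX-2 preincubated 20 min with vehicle or compound at various concentrations. [1-¹⁴C]arachidonic acid was then added and the reaction run a further 30 s. Conversion read by thin layer chromatography. IC50 derived.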

The target in data set [2] is T2, Prostaglandin G/H synthase 2 (Mus musculus, UniProt Q05769).
T2 sequence (Q05769 whole entry): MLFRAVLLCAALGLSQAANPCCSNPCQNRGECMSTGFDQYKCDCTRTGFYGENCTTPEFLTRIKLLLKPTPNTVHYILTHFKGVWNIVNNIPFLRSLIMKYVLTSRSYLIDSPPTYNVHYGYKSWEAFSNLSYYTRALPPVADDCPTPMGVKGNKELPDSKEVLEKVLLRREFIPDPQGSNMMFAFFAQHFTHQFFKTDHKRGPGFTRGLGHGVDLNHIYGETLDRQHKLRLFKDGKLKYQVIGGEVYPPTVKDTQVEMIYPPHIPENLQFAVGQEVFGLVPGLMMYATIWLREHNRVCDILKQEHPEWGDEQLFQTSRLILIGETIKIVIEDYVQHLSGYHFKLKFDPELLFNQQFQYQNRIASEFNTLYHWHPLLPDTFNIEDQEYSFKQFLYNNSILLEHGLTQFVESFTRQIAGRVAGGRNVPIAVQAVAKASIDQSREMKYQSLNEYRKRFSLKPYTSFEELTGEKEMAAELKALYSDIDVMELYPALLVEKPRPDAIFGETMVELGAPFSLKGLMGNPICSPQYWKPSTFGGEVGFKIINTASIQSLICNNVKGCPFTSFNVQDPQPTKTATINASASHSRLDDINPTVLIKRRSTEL
As to the kind of experiment: Inhibition of murine COX-2 assessed as [14C] arachidonic acid remaining using [14C] arachidonic acid as substrate preincubated for 20 mins followed by substrate addition measured after 30 sec by thin layer chromatography assay. The procedure, abridged: as §1

The target of data set [3] is T3, Prostaglandin G/H synthase 1 (Homo sapiens, UniProt P23219). Description: Inhibition of COX-1 in human OVCAR3 cells assessed as [14C] arachidonic acid remaining using [14C] arachidonic acid as substrate preincubated for 30 mins followed by substrate addition measured after 30 mins. Format: cell-based, OVCAR-3. The procedure, abridged: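 Intact OVCAR-3 cells treated 30 min with vehicle or compound across several concentrations, then given [1-¹⁴C]arachidonic acid for another 30 min. Medium aliquots were quenched, extracted, run on TLC and scanned for substrate remaining. IC50 taken from the concentration series.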
T3 sequence (P23219 whole entry): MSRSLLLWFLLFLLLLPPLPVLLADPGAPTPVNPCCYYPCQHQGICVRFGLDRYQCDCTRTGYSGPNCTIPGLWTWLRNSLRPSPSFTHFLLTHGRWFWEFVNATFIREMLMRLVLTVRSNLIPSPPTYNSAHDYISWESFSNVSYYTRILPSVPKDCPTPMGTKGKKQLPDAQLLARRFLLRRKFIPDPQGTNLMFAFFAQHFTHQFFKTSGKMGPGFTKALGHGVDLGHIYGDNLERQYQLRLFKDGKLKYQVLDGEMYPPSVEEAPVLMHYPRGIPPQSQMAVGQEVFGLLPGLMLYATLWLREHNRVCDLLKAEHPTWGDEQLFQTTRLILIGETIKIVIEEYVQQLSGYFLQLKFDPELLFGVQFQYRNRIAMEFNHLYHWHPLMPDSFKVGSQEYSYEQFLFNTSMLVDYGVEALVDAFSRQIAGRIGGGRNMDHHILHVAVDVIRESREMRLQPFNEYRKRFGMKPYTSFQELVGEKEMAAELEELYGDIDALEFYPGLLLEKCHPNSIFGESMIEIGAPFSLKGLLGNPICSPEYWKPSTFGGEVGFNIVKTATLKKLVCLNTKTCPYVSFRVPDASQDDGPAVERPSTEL

For data set [4], the target named is T3, Prostaglandin G/H synthase 1. Description: Binding affinity to COX-1 in human OVCAR3 cells assessed as protein labeling pretreated with indomethacin for 30 mins followed by compound treatment for 30 mins and subsequent compound washout followed by cultured in serum media measured after 45 mins by fluorescence microscope based optical imaging analysis. Format: cell-based. To be noted: OVCAR-3. The procedure, abridged:
(§2)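 OVCAR-3 cells pretreated 30 min with vehicle or indomethacin, then exposed to probe 30 min, washed briefly and cultured 45 min in serum-containing medium. Intracellular fluorescence then imaged under a fluorescence microscope.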

Data set [5] has the same target. Description: Binding affinity to COX-1 in human OVCAR3 cells assessed as protein labeling treated for 30 mins and subsequent compound washout followed by cultured in serum media measured after 45 mins by fluorescence microscope based optical imaging analysis. Format: cell-based. Conditions: OVCAR-3. The procedure, abridged: as §2
Data set [6] in a line: Drug uptake in NU-Fox1nu nude mouse xenografted with COX-1 expressing human OVCAR3 cells at 1 mg/kg, ip and measured before 2 hrs post-drug administration by IVIS spectrum in vivo fluorescence imaging analysis. It counts as ADME, organism-based. The procedure, abridged:
(§3)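 Female athymic nude mice carried subcutaneous OVCAR-3 xenografts on the left hind flank, grown to about 750–1000 mm³. Probe given i.p. at 1 mg/kg in DMSO. Mice lightly anesthetized and imaged on an IVIS system at 15 min, 30 min, 1, 2, 3 and 4 h post-injection.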

Data set [7] can be described thus: Drug uptake in NU-Fox1nu nude mouse xenografted with COX-1 expressing human OVCAR3 cells at 1 mg/kg, ip and measured after 3 to 4 hrs post-drug administration by IVIS spectrum in vivo fluorescence imaging analysis. Format: ADME, organism-based. Conditions: time 3-4 hrs. The procedure, abridged: as §3
(In general: In xenograft studies the graft and the host belong to different species.)

The nature of data set [8]: Drug uptake in tumor of NU-Fox1nu nude mouse xenografted with COX-1 expressing human OVCAR3 cells at 1 mg/kg, ip by IVIS spectrum ex vivo fluorescence imaging analysis. It counts as ADME, organism-based, Neoplasm. The procedure, abridged: (§4)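 OVCAR-3 xenograft-bearing female nude mice (tumors 750–1000 mm³) were dosed with probe at 1 mg/kg i.p. in DMSO. After in vivo imaging, tumor, muscle, kidney and liver were collected and imaged ex vivo.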

Data set [9] in a line: Drug uptake in kidney of NU-Fox1nu nude mouse xenografted with COX-1 expressing human OVCAR3 cells at 1 mg/kg, ip by IVIS spectrum ex vivo fluorescence imaging analysis. Format: ADME, organism-based. The procedure, abridged: as §4
The nature of data set [10]: Drug uptake in liver of NU-Fox1nu nude mouse xenografted with COX-1 expressing human OVCAR3 cells at 1 mg/kg, ip by IVIS spectrum ex vivo fluorescence imaging analysis. It counts as ADME, organism-based. The procedure, abridged: as §4
Data set [11] can be described thus: Drug uptake in leg muscle of NU-Fox1nu nude mouse xenografted with COX-1 expressing human OVCAR3 cells at 1 mg/kg, ip by IVIS spectrum ex vivo fluorescence imaging analysis. Format: ADME, organism-based. The procedure, abridged:
as §4

The nature of data set [12]: Drug uptake in NU-Fox1nu nude mouse allografted with mouse ID8-NGL cells at 2 mg/kg, ip measured after 3 to 4 hrs post-drug administration by IVIS spectrum in vivo fluorescence imaging analysis. Conditions: time 3-4 hrs. Format: ADME, organism-based. The procedure, abridged:
(§5)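 Female athymic nude mice bearing ID8-NGL flank allografts (left hind flank, grown to 750–1000 mm³; n = 6). Probe given i.p. at 2 mg/kg in DMSO. Imaged under light anesthesia on an IVIS system 3 to 4 h post-injection.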

Data set [13] is described as follows: Drug uptake in tumor of NU-Fox1nu nude mouse allografted with mouse ID8-NGL cells at 2 mg/kg, ip measured after 3 to 4 hrs post-drug administration by IVIS spectrum in vivo fluorescence imaging analysis relative to control. Format: ADME, organism-based, Neoplasm. Conditions: time 3-4 hrs. The procedure, abridged:
as §5

Data set [14] is described as follows: Drug uptake in tumor of NU-Fox1nu nude mouse allografted with mouse ID8-NGL cells at 2 mg/kg, ip treated with 10 mg/kg indomethacin 1hr prior to compound treatment followed by compound administration measured after 3 to 4 hrs post-drug administration by IVIS spectrum fluorescence imaging analysis. Conditions: in vivo, time 3-4 hrs. Format: ADME, organism-based, Neoplasm. The procedure, abridged:
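ID8-NGL flank allografts (750–1000 mm³) in nude mice. Indomethacin 10 mg/kg i.p. in DMSO given 1 h before probe (2 mg/kg i.p. in DMSO). Tumors imaged 3 to 4 h after probe; region-of-interest light emission read at 3.5 h in relative fluorescence units.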

Calls of active or inactive are those of the source. No cut-off for these calls is given here. Bounds are passed on as bounds.

What is called IC50 is the concentration that gives 50% inhibition. `COc1ccc(-n2nc(CCC(=O)NCCCCNC(=O)c3ccc(C4=c5cc6c7c(c5Oc5c4cc4c8c5CCCN8CCC4)CCC[N+]=7CCC6)c(C(=O)[O-])c3)cc2-c2ccc(C)cc2)cc1`: the IC50 in data set [1] was 94 nM; in data set [2], over 1000 nM; in data set [3] it was 44 nM. Further, the result in data set [4] was inactive. Also, the outcome in data set [5] was Active. Besides, the Drug uptake result is reported as “Not Active” in data set [6]; “Active” in data set [7]; “Active” in data set [8]; “Active” in [9]; “Active” in data set [10]; “Active” in data set [11]. Moreover, the Drug uptake entry in data set [12] was “Active”; in [14], “Not Active”. Moreover, the “fold change (FC)” value in data set [13] is 8.

For the origin of these results see ChEMBL document CHEMBL4725426, “Targeted Detection of Cyclooxygenase-1 in Ovarian Cancer” (ACS Med Chem Lett, 2020).
